The source made the active and inactive calls. The rule behind the calls is not given here.
How the values were obtained:
HUVEC [1] = assay: Inhibition of HUVEC cell adhesion to collagen at 30 uM after 3 hrs
HUVEC [2] = assay: Cytotoxicity against HUVEC cells after 48 hrs by MTT assay; format: cell-based; details: Homo sapiens
Procedure, shortened: (§1)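 Cells seeded at 5000 per well, exposed to a range of concentrations. MTT step, then 4 h further incubation. Formazan dissolved in DMSO, OD read at 490 nm. Triplicate wells; IC50 taken from curves of mean OD versus concentration.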

HUVEC [3] = assay: Inhibition of HUVEC cell adhesion to collagen at 15 uM; details: Homo sapiens
[4] = Cytotoxicity against human GLC82 cells after 48 hrs by MTT assay; format: functional, cell-based; details: GLC82, 48 h
Procedure, shortened: as §1

NCI-H460 = assay: Cytotoxicity against human NCI-H460 cells after 48 hrs by MTT assay; format: functional, cell-based; details: NCI-H460, 48 h
Procedure, shortened: as §1

Gallus gallus = species on record: Gallus gallus; assay: Antiangiogenic activity in fertilized chicken eggs at 30 ug/10 uL after 48 hrs by CAM assay; format: functional; details: Egg
Procedure, shortened: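 Test agent applied to the chick CAM at 30 µg/10 µL, 10 eggs per treatment; 0.9% NaCl as negative control, thalidomide as positive control. After 48 h, CAMs fixed in 4% paraformaldehyde, vessels counted in three random microscope fields around the filter disc.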

HUVEC [5] = assay: Inhibition of migration of HUVEC cellss at 15 to 30 uM; format: functional, Homo sapiens
Procedure, shortened: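 Scratch-wound assay: HUVEC plated at 20 000 cells per well, monolayer scraped with a rubber policeman, then incubated 24 h with or without compound. Two random pictures per wound; migration area measured. Triplicate measurements, at least three experiments.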

HUVEC [6] = assay: Inhibition of HUVEC cell adhesion to collagen at 15 uM after 1 hr; format: functional, cell-based; details: Homo sapiens
Procedure, shortened: (§2)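 Wells coated overnight at room temperature with rat tail tendon type I collagen in PBS, blocked with 0.2% BSA for 2 h at 37 °C. HUVEC resuspended in DMEM and added at 10⁴ cells/ml with compound, incubated 1 or 3 h at 37 °C. After washing, attached cells stained with 0.2% crystal violet and solubilized in 2% SDS; OD at 570 nm. Triplicate wells, three independent experiments.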

HUVEC [7] = assay: Inhibition of HUVEC cell adhesion to collagen at 30 uM after 1 hr; format: functional; details: Homo sapiens
Procedure, shortened: as §2

HUVEC [8] = assay: Inhibition of HUVEC cell adhesion to collagen at 15 uM after 3 hrs; format: functional; details: Homo sapiens
Procedure, shortened: as §2

For `Cc1ccc(-c2cc(=O)c3ccccc3n2C)cc1`, the “inhibition (INH)” value (HUVEC [1]) was 8.1%, the IC50 (HUVEC [2]) was over 100 µM and the inhibition at 15 µM (HUVEC [3]) was 30.3%. It also gave an IC50 [4] of over 100 µM and an IC50 (NCI-H460) of over 100 µM.

With `Cc1ccc(-c2cc(NCCCN3CCOCC3)c3ccccc3n2)cc1` the Activity (Gallus gallus) was “Active”, the “inhibition (INH)” value (HUVEC [1]) was 49.2% and the IC50 (HUVEC [2]) was 45.2 µM. For the same compound, the inhibition at 15 µM (HUVEC [3]) was 47.2%, the IC50 [4] was 49.5 µM and the IC50 (NCI-H460) was 11.5 µM.

For `COc1cc(-c2ccc(COC(=O)c3cccs3)cc2)nc2ccccc12`, the “inhibition (INH)” value (HUVEC [1]) was 27.4%, the IC50 (HUVEC [2]) was over 100 µM and the inhibition at 15 µM (HUVEC [3]) was 37.4%. The IC50 [4] was over 100 µM and the IC50 (NCI-H460) was over 100 µM.

With `COc1ccc(Nc2cc(-c3ccc(C)cc3)nc3ccccc23)cc1` the Activity (Gallus gallus) was “Active”, the “inhibition (INH)” value (HUVEC [1]) was 48.1% and the IC50 (HUVEC [2]) was 14.3 µM. It also gave an inhibition at 15 µM (HUVEC [3]) of 42.4%, an IC50 [4] of 34.2 µM and an IC50 (NCI-H460) of 24.2 µM.

For `CN(C)CCCNCc1ccc(-c2cc(=O)c3ccccc3n2C)cc1`, the “inhibition (INH)” value (HUVEC [1]) was 42%, the IC50 (HUVEC [2]) was 99.7 µM and the inhibition at 15 µM (HUVEC [3]) was 31.9%. For the same compound, the IC50 [4] was over 100 µM and the IC50 (NCI-H460) was over 100 µM.

With `c1ccc2c(NCCCN3CCOCC3)cc(-c3ccc(CNCCCN4CCOCC4)cc3)nc2c1` the IC50 (HUVEC [2]) was 56.5 µM, the IC50 [4] was 34.4 µM and the “inhibition (INH)” value (HUVEC [5]) was 49.2%. The IC50 (HUVEC [6]) was over 100 µM, the inhibition at 30 µM (HUVEC [7]) was 15.8% and the inhibition at 15 µM (HUVEC [8]) was 46.2%. The IC50 (NCI-H460) was 42.3 µM.

In the case of `COc1ccc(-c2cc(Cl)c3ccccc3n2)cc1`, the “inhibition (INH)” value (HUVEC [1]) is reported as 48.2%, the IC50 (HUVEC [2]) is reported as over 100 µM and the inhibition at 15 µM (HUVEC [3]) is reported as 52.6%. The IC50 [4] was over 100 µM and the IC50 (NCI-H460) was over 100 µM.

With `Cc1ccc(-c2cc(Cl)c3ccccc3n2)cc1` the “inhibition (INH)” value (HUVEC [1]) was 35.2%, the IC50 (HUVEC [2]) was over 100 µM and the inhibition at 15 µM (HUVEC [3]) was 39%. It also gave an IC50 [4] of over 100 µM and an IC50 (NCI-H460) of over 100 µM.

With `Cc1ccc(-c2cc(NCCO)c3ccccc3n2)cc1` the Activity (Gallus gallus) was “Active”, the “inhibition (INH)” value (HUVEC [1]) was 40% and the IC50 (HUVEC [2]) was 73.7 µM. The inhibition at 15 µM (HUVEC [3]) was 38.3%, the IC50 [4] was 61.1 µM and the IC50 (NCI-H460) was 53.7 µM.

In the case of `Cc1ccc(-c2cc(NCCCO)c3ccccc3n2)cc1`, the Activity (Gallus gallus) is reported as “Active”, the “inhibition (INH)” value (HUVEC [1]) is reported as 33.8% and the IC50 (HUVEC [2]) is reported as 63.5 µM. The inhibition at 15 µM (HUVEC [3]) was 44.2%, the IC50 [4] was 60.3 µM and the IC50 (NCI-H460) was 48.1 µM.

With `COc1cc(-c2ccc(CO)cc2)nc2ccccc12` the “inhibition (INH)” value (HUVEC [1]) was 19.4%, the IC50 (HUVEC [2]) was over 100 µM and the inhibition at 15 µM (HUVEC [3]) was 27.5%. It also gave an IC50 [4] of over 100 µM and an IC50 (NCI-H460) of over 100 µM.

In the case of `Cc1ccc(-c2cc(NCCN(C)C)c3ccccc3n2)cc1`, the Activity (Gallus gallus) is reported as “Active”, the “inhibition (INH)” value (HUVEC [1]) is reported as 48.2% and the IC50 (HUVEC [2]) is reported as 30.3 µM. The inhibition at 15 µM (HUVEC [3]) was 52.2%, the IC50 [4] was 20.6 µM and the IC50 (NCI-H460) was 6.1 µM.

For `COc1ccc(-c2cc(NCCO)c3ccccc3n2)cc1`, the “inhibition (INH)” value (HUVEC [1]) was 54.9%, the IC50 (HUVEC [2]) was 74.1 µM and the inhibition at 15 µM (HUVEC [3]) was 54.1%. The IC50 [4] was 56.2 µM and the IC50 (NCI-H460) was 38.3 µM.

For `COc1ccc(-c2cc(NCCCO)c3ccccc3n2)cc1`, the “inhibition (INH)” value (HUVEC [1]) was 56.4%, the IC50 (HUVEC [2]) was 47.6 µM and the inhibition at 15 µM (HUVEC [3]) was 45.3%. It also gave an IC50 [4] of 40.9 µM and an IC50 (NCI-H460) of 24 µM.

In the case of `Clc1cc(-c2ccc(CNCCCN3CCOCC3)cc2)nc2ccccc12`, the “inhibition (INH)” value (HUVEC [1]) is reported as 72.3%, the IC50 (HUVEC [2]) is reported as 22.4 µM and the inhibition at 15 µM (HUVEC [3]) is reported as 67.8%. It also gave an IC50 [4] of 30.6 µM and an IC50 (NCI-H460) of 21.1 µM.

For `COc1cc(-c2ccc(C)cc2)nc2ccccc12`, the “inhibition (INH)” value (HUVEC [1]) was 20.3%, the IC50 (HUVEC [2]) was over 100 µM and the inhibition at 15 µM (HUVEC [3]) was 35.4%. For the same compound, the IC50 [4] was over 100 µM and the IC50 (NCI-H460) was over 100 µM.
